Assay results reported in ChEMBL document CHEMBL1144463, “Rapid bactericidal activity of daptomycin against methicillin-resistant and methicillin-susceptible Staphylococcus aureus peritonitis in mice as measured with bioluminescent bacteria” (2007).
In brackets after ≈: the same amount, converted by molar mass.

Legend:
Type in all cases: functional
Staphylococcus aureus [1] = test: Antibacterial activity against methicillin-susceptible Staphylococcus aureus Xen29 infected neutropenic CD1 mouse assessed as mortality at 100 mg/kg, po after 4 days
Outline: (§1)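 Female CD-1 mice (20–25 g) were made neutropenic with cyclophosphamide i.p. at 150 mg/kg 4 days and 100 mg/kg 1 day before infection. They were infected i.p. with a lethal dose of lux strain (2 × 10^7 to 5 × 10^8 CFU/mouse) suspended in 6% hog gastric mucin. A single s.c. or gavage dose was given 1 h later. Survivors were counted daily for 7 days, n=5/group.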

Staphylococcus aureus [2] = test: Antibacterial activity against methicillin-resistant Staphylococcus aureus Xen1 infected neutropenic CD1 mouse assessed as mortality at 100 mg/kg, po after 4 days; outline: as §1
Staphylococcus aureus [3] = test: Antibacterial activity against methicillin-susceptible Staphylococcus aureus Xen29 infected neutropenic CD1 mouse assessed as mortality at 100 mg/kg, po within 24 hrs; settings: Xen29, 24 h; outline: as §1
Staphylococcus aureus [4] = test: Antibacterial activity against methicillin-resistant Staphylococcus aureus Xen1 infected neutropenic CD1 mouse assessed as mortality at 100 mg/kg, po within 24 hrs; settings: Xen1, 24 h; outline: as §1
Staphylococcus aureus [5] = test: Reduction in bioluminescent methicillin-resistant Staphylococcus aureus Xen1 in neutropenic CD1 mouse with peritonitis at 100 mg/kg, po after 3 hrs relative to control; set-up: scale not given: the % may be the effect or the level left
Outline: (§2)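 Cyclophosphamide-neutropenic female CD-1 mice (150 mg/kg i.p. day −4, 100 mg/kg day −1) were infected i.p. with a lethal inoculum in 6% mucin. A single s.c. or gavage dose was given 1 h later. Mice were anesthetized and imaged hourly to 5 h. Region-of-interest total flux (photons/s/cm2) was averaged over 5 mice. Percent reduction is relative to time-matched saline (10 ml/kg s.c.) controls.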

Staphylococcus aureus [6] = test: Reduction in bioluminescent methicillin-resistant Staphylococcus aureus Xen1 in neutropenic CD1 mouse with peritonitis at 100 mg/kg, po after 5 hrs relative to control; set-up: scale not given: the % may be the effect or the level left; outline: as §2
Staphylococcus aureus [7] = test: Reduction in bioluminescent methicillin-sensitive Staphylococcus aureus Xen29 in immunocompetent CD1 mouse with peritonitis at 100 mg/kg, po after 3 hrs relative to control; set-up: scale not given: the % may be the effect or the level left
Outline: (§3)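 Peritonitis in healthy female CD-1 mice (n = 5/group): i.p. Xen-29 (2 × 10^7 to 5 × 10^8 CFU) in 6% mucin, then a single s.c. or gavage dose at 1 h. Controls got saline 10 ml/kg s.c. Mice were anesthetized hourly (pentobarbital 60 mg/kg i.p. or isoflurane) and imaged ventral side up for 1–5 min, to 5 h postdosing. Total flux (photons/s/cm2) over the infected region was averaged per group. Percent reduction is versus time-matched saline controls.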

Staphylococcus aureus [8] = test: Antimicrobial activity against bioluminescent methicillin-resistant Staphylococcus aureus Xen1
Outline: (§4)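 MIC by broth microdilution following CLSI guidelines against bioluminescent lux-carrying strains (Xen-1 plasmid-borne lux, Xen-29 chromosomal lux), grown overnight in Mueller-Hinton broth at 37°C.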

Staphylococcus aureus [9] = test: Reduction in bioluminescent methicillin-sensitive Staphylococcus aureus Xen29 in neutropenic CD1 mouse with peritonitis at 100 mg/kg, po after 3 hrs relative to control; set-up: scale not given: the % may be the effect or the level left
Outline: (§5)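 Neutropenia was induced with cyclophosphamide 150 mg/kg i.p. at day −4 and 100 mg/kg i.p. at day −1. Mice were then infected i.p. with Xen-29 (2 × 10^7 to 5 × 10^8 CFU) in 6% mucin (n = 5/group) and dosed once, s.c. or by gavage, at 1 h. Luminescence was imaged hourly under anesthesia, 0–5 h postdosing. Mean region-of-interest flux is given as percent reduction versus time-matched saline (10 ml/kg s.c.) controls.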

Staphylococcus aureus [10] = test: Reduction in bioluminescent methicillin-sensitive Staphylococcus aureus Xen29 in neutropenic CD1 mouse with peritonitis at 100 mg/kg, po after 4 hrs relative to control; set-up: scale not given: the % may be the effect or the level left; outline: as §5
Staphylococcus aureus [11] = test: Reduction in bioluminescent methicillin-sensitive Staphylococcus aureus Xen29 in immunocompetent CD1 mouse with peritonitis at 100 mg/kg, po after 4 hrs relative to control; set-up: scale not given: the % may be the effect or the level left; outline: as §3
Staphylococcus aureus [12] = test: Reduction in bioluminescent methicillin-sensitive Staphylococcus aureus Xen29 in neutropenic CD1 mouse with peritonitis at 100 mg/kg, po after 5 hrs relative to control; set-up: scale not given: the % may be the effect or the level left; outline: as §5
Staphylococcus aureus [13] = test: Antimicrobial activity against bioluminescent methicillin-susceptible Staphylococcus aureus Xen29; outline: as §4
Staphylococcus aureus [14] = test: Reduction in bioluminescent methicillin-resistant Staphylococcus aureus Xen1 in neutropenic CD1 mouse with peritonitis at 100 mg/kg, po after 2 hrs relative to control; set-up: scale not given: the % may be the effect or the level left; outline: as §2
Staphylococcus aureus [15] = test: Reduction in bioluminescent methicillin-sensitive Staphylococcus aureus Xen29 in immunocompetent CD1 mouse with peritonitis at 100 mg/kg, po after 5 hrs relative to control; set-up: scale not given: the % may be the effect or the level left; outline: as §3

Compound	Activity (Staphylococcus aureus [1]) [%]	Activity (Staphylococcus aureus [2]) [%]	survival at 100 mg/kg (Staphylococcus aureus [3]) [%]	survival at 100 mg/kg (Staphylococcus aureus [4]) [%]	Activity (Staphylococcus aureus [5]) [%]	Activity (Staphylococcus aureus [6]) [%]	Activity (Staphylococcus aureus [7]) [%]	MIC (Staphylococcus aureus [8]) [µg/mL]	Activity (Staphylococcus aureus [9]) [%]	Activity (Staphylococcus aureus [10]) [%]	Activity (Staphylococcus aureus [11]) [%]	Activity (Staphylococcus aureus [12]) [%]	MIC (Staphylococcus aureus [13]) [µg/mL]	Activity (Staphylococcus aureus [14]) [%]	Activity (Staphylococcus aureus [15]) [%]
CN[C@H](CC(C)C)C(=O)N[C@H]1C(=O)N[C@@H](CC(N)=O)C(=O)N[C@H]2C(=O)N[C@H]3C(=O)N[C@H](C(=O)N[C@H](C(=O)O)c4cc(O)cc(O)c4-c4cc3ccc4O)[C@H](O)c3ccc(c(Cl)c3)Oc3cc2cc(c3O[C@@H]2O[C@H](CO)[C@@H](O)[C@H](O)[C@H]2O[C@H]2C[C@](C)(N)[C@H](O)[C@H](C)O2)Oc2ccc(cc2Cl)[C@H]1O [VANCOMYCIN]	100	100	100	100	–	–	–	–	–	–	–	–	–	–	–
CC(=O)NC[C@H]1CN(c2ccc(N3CCOCC3)c(F)c2)C(=O)O1 [LINEZOLID]	100	100	100	100	98	99.2	59	0.5 (≈ 1.48 µM)	68	89	85	96.6	1 (≈ 2.96 µM)	91	90
